Screening results deposited in PubChem by several laboratories.
Rad51 HR inh: blocks human Rad51 in homologous recombination. hRad51 DNA strand exchange, fluorescence dequenching. actives 0.085% (n = 200,000). inhibition, % at 10 µM. AID 1385;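 active means inhibition above 40% at the single screening dose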
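System: human Rad51 nucleoprotein filaments preassembled on unlabelled ssDNA. Reagent: labelled 47-mer dsDNA for strand exchange. Schedule: 30-min compound preincubation and 15-min exchange, both room temperature. Measured by: FRET fluorescence dequenching, excitation 485 nm, emission 520 nm. Read-out: Fluorescence-based percent inhibition, control- and blank-normalised. Benchmarks: plate controls and plate blanks.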
MDM2 E3 inh: inhibitors of human Mdm2 E3 ubiquitin ligase; cell-based MDM2 ubiquitination luciferase reporter, 2 h; 0 = plate control, 100 = twice control, blank-subtracted; signal enhancement, % at 5 µM; actives 0.11% (n = 210,000); AID 1230;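 active means signal enhancement of 30% or more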;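 further: luminescence tracks abundance of the self-degrading MDM2-luciferase fusion protein; higher signal means inhibition of MDM2 E3 ligase activity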
Target sequence (Q00987 whole entry, looked up, the tested form may be a part): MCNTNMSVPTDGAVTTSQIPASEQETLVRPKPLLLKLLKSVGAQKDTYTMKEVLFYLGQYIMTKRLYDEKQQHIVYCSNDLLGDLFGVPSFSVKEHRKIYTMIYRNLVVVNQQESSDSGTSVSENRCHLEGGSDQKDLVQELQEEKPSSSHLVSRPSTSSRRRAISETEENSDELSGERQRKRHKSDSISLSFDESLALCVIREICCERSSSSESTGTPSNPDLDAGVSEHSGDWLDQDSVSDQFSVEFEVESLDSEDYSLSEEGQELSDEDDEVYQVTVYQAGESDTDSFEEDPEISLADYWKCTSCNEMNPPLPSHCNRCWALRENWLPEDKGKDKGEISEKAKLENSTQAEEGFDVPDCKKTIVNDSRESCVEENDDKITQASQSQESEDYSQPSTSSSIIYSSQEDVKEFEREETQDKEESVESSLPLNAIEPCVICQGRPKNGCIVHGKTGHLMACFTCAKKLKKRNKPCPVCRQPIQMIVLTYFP
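System: stable MDM2–luciferase fusion reporter cells / Input: 2000 cells seeded into each well / Schedule: 4 h settle plus 2 h compound, 37 °C / Compound: single-point 5 µM / Buffer or medium: cells held in DMEM / Benchmarks: control and blank well means / Evaluation: percent signal gain over controls, blank-subtracted / Measured by: luciferase luminescence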
HSF-1 act: increases HSF-1 driven luciferase reporter signal; NIH3T3-HGL HSF-1 luciferase reporter, MG132, 8 h; 100% = twice DMSO control signal; activation, % at 9 µM; actives 1.7% (n = 300,000); AID 504408;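 active means mean replicate activation of at least 50% with a set share of replicates each reaching 50%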
HSV augment: HSV replication enhancement; maximum fold increase; actives 0.005% (n = 220,000); HSV replication augmentation in cells, fold increase; in the data active means maximum fold increase above about 1.5; tested in PC3 cells
Hsp70 activator: switches on Hsp70 transcription; HeLa Hsp70 promoter luciferase reporter, luminescence; scaled: vehicle 0, proteasome-inhibitor control 100%; activation, % at 10 µM; actives 0.04% (n = 200,000);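 active means activation above the mean across all tested compounds plus 3 SD, cutoff set per campaign, cut at about 5.5% in these data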
HSF1 inh: HSF1 inhibition; NIH3T3-HGL HSE-luciferase, MG132-induced, luminescence 8 h; hits give low values; activity change, negative = inhibition, % at 7.5 µM (by protocol); actives 0.77% (n = 300,000); AID 2098;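 active means more than half of replicate wells show activity change below -50%, luminescence cut by over half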;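 further: luciferase reports HSF-1 transcriptional activity via heat shock element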
Each line names hits and unclear results; the compound was inactive in the other large screens. Most compounds without a hit are left out; they make up all but 2.6% or so of the library.

O=C(Nc1ccc(N2CCOCC2)c(Cl)c1)c1cc2ccccc2o1	HSF-1 act 55 (no result: MDM2 E3 inh)
Cc1ccc(C(=O)N2CCC(C(=O)NC3CCCC3)CC2)cc1	none (no result: Rad51 HR inh, MDM2 E3 inh, HSV augment, Hsp70 activator)
Cc1ccc(/C=C/C(=O)c2ccc(C)cc2)cc1	none
CSc1cccc(NC(=O)C2CCN(S(=O)(=O)c3ccc4c(c3)NC(=O)CO4)CC2)c1	none (no result: Rad51 HR inh, MDM2 E3 inh, HSV augment, Hsp70 activator)
O=C(NCCc1ccccc1)C1CCN(C2CCN(Cc3ccc(CO)o3)CC2)CC1	MDM2 E3 inh 38
CCOC(=O)C(C(=O)OCC)C(Nc1ccc(Br)cc1)c1ccccc1 (configuration not stated)	HSF-1 act 300.8
O=C(CCc1nnc2ccc(N3CCC4(CC3)OCCO4)nn12)NCc1ccc(F)cc1	HSF1 inh -72.2 (no result: Rad51 HR inh, MDM2 E3 inh, HSV augment, Hsp70 activator)
CCC(C)NC(=O)c1ccc2nc(-c3ccc(OC)c(OC)c3)c(-c3ccc(OC)c(OC)c3)nc2c1 (configuration not stated)	none (no result: Rad51 HR inh, MDM2 E3 inh, HSV augment, Hsp70 activator)
C=CCN1C(=O)N/C(=C/c2ccc(N3CCOCC3)o2)C1=O	HSF1 inh inconclusive
CC1(C)CC(=O)N(c2ccc(Cl)cc2Cl)C(=O)C1	none (no result: Rad51 HR inh, MDM2 E3 inh, HSV augment, Hsp70 activator)
O=C(Nc1ccc2c(c1)CCC2)c1cc2ccccc2o1	HSF-1 act 63 (no result: Rad51 HR inh, HSV augment)
COc1cc2cc[n+](Cc3ccc([N+](=O)[O-])cc3)cc2cc1OC	none (no result: Rad51 HR inh, MDM2 E3 inh, HSV augment, Hsp70 activator)
NC(=O)C(C(=O)/C=C/c1ccc(Cl)cc1)=C1SCCS1	HSF-1 act 210 (no result: MDM2 E3 inh, Hsp70 activator)
COc1ccc(C(=O)/C=C/c2ccc(OC)c(Cn3nnc4ccccc43)c2)cc1	HSF-1 act 80
Cc1ccc(NC(=O)Cc2ccc(-n3cccc3)cc2)c(C)c1	HSF1 inh -53
CC(C)c1ccc(/C=N/NC(=O)CC(=O)NC2CCCCC2)cc1	none
O=c1c2nnn(-c3ccc(Br)cc3)c2ncn1Cc1ccccn1	none
COc1ccc(N=NC2=C(O)CC(C)(C)CC2=O)cc1	HSF-1 act 58.2
CC(O)c1nc2ccccc2n1Cc1nnc(-c2ccc(Cl)cc2)o1 (configuration not stated)	HSF1 inh -55.7
CC(=O)c1ccc(N2CCN(C(=O)c3n[nH]c4ccccc34)CC2)cc1	HSF-1 act 56
Cc1ccc(N/N=C(\C#N)C(=O)c2ccsc2)cc1	none (no result: Hsp70 activator)
Cc1noc(C)c1C(=O)N1CCC(C(=O)c2ccc(F)cc2F)CC1	none (no result: Hsp70 activator)
CCC(C(=O)O)n1nnc(-c2ccc(OCc3ccccc3)c(OC)c2)n1 (configuration not stated)	none (no result: Rad51 HR inh, MDM2 E3 inh, HSV augment, Hsp70 activator)
Cc1ccc(/C=C/C(=O)c2cc(Br)ccc2OC(=O)c2ccco2)cc1	none
CC(C)c1ccc(NC(=O)N(CCc2nc3ccccc3[nH]2)C2CCCC2)cc1	HSF1 inh -60.9
COc1cc(/C=C/C(=O)c2ccc(C)c([N+](=O)[O-])c2)cc(OC)c1O	HSF-1 act 128
COc1ccccc1NC(=O)CCc1nnc2ccc(N3CCN(C)CC3)nn12	none (no result: Rad51 HR inh, MDM2 E3 inh, HSV augment, Hsp70 activator)
CCOC(=O)c1c(C)[nH]c(C(=O)COC(=O)CSC)c1C	none
COc1cccc(CNC(=O)CCC2CCCN(c3cc(C)nc(N4CCCC4)n3)C2)c1 (configuration not stated)	none
CCN(C(=O)c1cccc(S(=O)(=O)N2CCCCC2)c1)C1CCS(=O)(=O)C1 (configuration not stated)	HSF-1 act 57.5 (no result: Rad51 HR inh, MDM2 E3 inh, HSV augment, Hsp70 activator)
O=C(Cc1ccccc1)NCCn1ccc2ccccc21	none
NC(=O)C[N+]1(CC#CC(O)(c2ccccc2)c2ccccc2)CCCC1	HSF1 inh -69.0
O=C(/C=C/c1ccc(Cl)cc1)NC(=S)Nc1ccc(CN2CCOCC2)cc1	HSF-1 act 86
O=C(CN1C(=O)c2ccccc2S1(=O)=O)Nc1ccc(S(=O)(=O)N2CCCCC2)cc1	Rad51 HR inh 72.8
O=C(Nc1cccc(C(=O)N2CCN(c3cccc(Cl)c3)CC2)c1)c1ccccc1	none
CC(C)CC(=O)Nc1nnc(SCC(=O)Nc2nccs2)s1	none (no result: Rad51 HR inh, MDM2 E3 inh, HSV augment, Hsp70 activator)
O=C(Nc1ccccc1N1CCCCC1)C1CCN(C(=O)c2ccc(Cl)cc2)CC1	HSF1 inh -67 (no result: Rad51 HR inh, MDM2 E3 inh, HSV augment, Hsp70 activator)
O=C(Nc1ccc(S(=O)(=O)NC2=NCCCCC2)cc1)C1COc2ccccc2O1 (configuration not stated)	Rad51 HR inh 41 (no result: MDM2 E3 inh, Hsp70 activator)
OC12CC3C[C@H](C1)C(N1CCOCC1)[C@@H](C3)C2 (some centres not stated)	none (no result: Rad51 HR inh, MDM2 E3 inh, HSV augment, Hsp70 activator)
CCc1ccc(-c2cc(C)no2)cc1S(=O)(=O)N1CCCN(Cc2ccc(F)cc2)C1	none (no result: Rad51 HR inh, MDM2 E3 inh, HSV augment, Hsp70 activator)
O=c1[nH]c2c(s1)C=Nc1ccccc1N2	HSF-1 act 70
CC1CN(C(=O)/C=C/c2ccc([N+](=O)[O-])s2)CC(C)O1 (configuration not stated)	none (no result: HSF-1 act, HSF1 inh)
O=C(Nc1ccccc1)C1COc2ccccc2O1 (configuration not stated)	none (no result: Rad51 HR inh, MDM2 E3 inh, HSV augment, Hsp70 activator)
CC(C)(C)c1nc(N2CCN(C(=O)c3ccco3)CC2)c2nnn(Cc3ccccc3)c2n1	HSF1 inh -70
CCC(=O)N1CCc2cc(S(=O)(=O)NCCC(=O)Nc3ccccc3C)ccc21	HSF1 inh -65.2
Cn1c2ccccc2c(=O)c2ccc(C#CC3(O)CCCCC3)cc21	HSF1 inh -65 (no result: Rad51 HR inh, MDM2 E3 inh, HSV augment, Hsp70 activator)
CCOC(=O)c1sc(NC(=O)Nc2ccccc2F)nc1C	HSF1 inh -73.8
O=C(NN1C(=O)C2C(C1=O)C1C=CC2C12CC2)c1ccc(Cl)cc1 (configuration not stated)	HSF-1 act 65.3 (no result: Hsp70 activator)
CN1CCN(NC(=O)CN2C(=O)S/C(=C\c3c(Cl)cccc3Cl)C2=O)CC1	none
O=C(O)/C(=C\c1ccc(Br)cc1)c1ccc(S(=O)(=O)N2CCCCC2)s1	none (no result: HSV augment)
CN1C(=O)C(C)(C)c2cc(S(=O)(=O)N3CCC(C(=O)NCc4ccc(F)cc4)CC3)ccc21	none (no result: Rad51 HR inh, MDM2 E3 inh, HSV augment, Hsp70 activator)
CCc1nc2sc3ccccc3c(=O)c2c(=O)n1Cc1ccco1	none
O=C(CSc1ccc(Br)cc1)Nc1ccccc1N1CCOCC1	HSF1 inh -77.5 (no result: Rad51 HR inh, MDM2 E3 inh, HSV augment, Hsp70 activator)
O=C(c1cccc([N+](=O)[O-])c1)N1CCc2ccccc21	HSF1 inh -68 (no result: Rad51 HR inh, MDM2 E3 inh, HSV augment, Hsp70 activator)
